For 8 compounds, GFP response vs DMSO, GFP response relative to DMSO and GFP response, % of DMSO results are on record in PubChem BioAssay.

The nature of assay [1]: hit retest on RPL19A-GFP reporter strain – cell-based, S. cerevisiae, flow cytometry, cherry picks, mother/daughter gates, confirmation (AID 2270;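 active = GFP response below 50% of the DMSO control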). To be noted: 3 h, at 10 µM, stronger effect = lower value, 100 = same GFP as DMSO wells. In general terms: In flow cytometry, cells or beads pass a laser one at a time.
Assay [2] can be described thus: yeast TOR pathway reporter LAP4-GFP change – cell-based, cherry picks, flow cytometry, mother/daughter gates, confirmation (AID 2271;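 active = GFP response above 150% of the DMSO control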;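 also: ratio of sample to DMSO plate mean so 100% equals DMSO level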). To be noted: S. cerevisiae LAP4-GFP strain, 3 h, at 10 µM, stronger effect = higher value, 100 means same as DMSO control. The method in brief: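 Material: Alexa 633-stained baker's yeast GFP-fusion strain; Compound dosing: single test-compound dose, 10 µM final; Incubation: 30 °C, 3 h compound incubation, rotating; Detection: HT flow cytometry, GFP fluorescence channel; Control set: positive rapamycin (400 ng/mL), negative DMSO.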

Assay [3] can be described thus: TOR pathway reporter MEP2-GFP, retest of hits – S. cerevisiae, flow cytometry GFP, cherry picks, confirmation (AID 2272;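 active = GFP response above 150% of the DMSO control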;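 also: ratio of well signal to plate DMSO mean so 100% equals DMSO level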). The following applies: S. cerevisiae MEP2-GFP strain, 3 h, at 10 µM, stronger effect = higher value.
Assay [4] in a line: yeast AGP1-GFP fluorescence change, single-dose – cell-based, flow cytometry, S. cerevisiae, cherry picks, confirmation (AID 2273).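 Also: median GFP channel fluorescence over the whole cell population gate.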 The following applies: S. cerevisiae AGP1-GFP strain, 3 h, at 10 µM.
The nature of assay [5]: TOR pathway CIT2 reporter hit retest – S. cerevisiae, GFP fusion, cherry picks, mother/daughter gates, confirmation (AID 2274). To be noted: S. cerevisiae CIT2-GFP strain, flow cytometry, 3 h, at 10 µM, stronger effect = higher value.
The mark [6] stands for this setting: measured here: daughter cell gate.
Setting [7] is: measured here: mother cell gate.
Setting [8] is: measured here: daughter cell gate response.
Setting [9] is: measured here: mother cell gate response.

The structures appear in SMILES notation. Activity calls are given as the source filed them.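 The calls were made as follows, unless noted: active = GFP response above 150% of the DMSO level; inconclusive = fewer than 70 events counted for a yeast strain; inactive = the rest.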

Take `O=C(CCc1nc(-c2ccccc2)no1)Nc1cc(C(F)(F)F)ccc1Cl`: the GFP response vs DMSO was 105% (inactive) in assay [1], 105% in assay [1] (setting [6]), 103% in assay [1] (setting [7]) and 105% (inactive) in assay [3]. The values for the GFP response relative to DMSO in assay [2], in assay [2] (setting [8]) and in assay [2] (setting [9]) were 91.9% (inactive), 91% and 92%, respectively. The GFP response, % of DMSO in assay [4] is 102% (inactive); in assay [5] it was 112% (inactive); in assay [5] (setting [6]) it was 108%; in assay [5] (setting [7]) it was 110%.
Take `O=C(Nc1ccc(S(=O)(=O)N2CCOCC2)cc1)c1ccc([N+](=O)[O-])cc1Cl`: the GFP response vs DMSO in assay [1] was 99.6% (inactive); in assay [1] (setting [6]) it was 101%; in assay [1] (setting [7]) it was 99.7%; in assay [3], 102% (inactive). Also, the GFP response relative to DMSO in assay [2] was 94.1% (inactive); in assay [2] (setting [8]), 94.4%; in assay [2] (setting [9]), 94%. In addition, the GFP response, % of DMSO in assay [4] is 91.7% (inactive); in assay [5] it was 101% (inactive); in assay [5] (setting [6]), 103%; in assay [5] (setting [7]), 99.7%.
For `CCOC(=O)c1ccc(NC(=O)c2ccc3c(c2)C(=O)N(Cc2cccnc2)C3=O)cc1`, the GFP response vs DMSO in assay [1] is 100% (inactive); in assay [1] (setting [6]), 99.6%; in assay [1] (setting [7]) it was 100%; in assay [3], 102% (inactive). Further, the GFP response relative to DMSO in assay [2] is 94.1% (inactive); in assay [2] (setting [8]), 96%; in assay [2] (setting [9]), 94%. Further, the GFP response, % of DMSO in assay [4] was 99.3% (inactive); in assay [5] it was 99.7% (inactive); in assay [5] (setting [6]) it was 101%; in assay [5] (setting [7]) it was 98.5%.
`CC(C)(C)C(=O)NCC12C=CC(O1)C1C(=O)N(c3ccccc3)C(=O)C12` (stereo not drawn): the GFP response vs DMSO in assay [1] was 94% (inactive); in assay [1] (setting [6]), 96.1%; in assay [1] (setting [7]), 92.9%; in assay [3] it was 110% (inactive). Moreover, the GFP response relative to DMSO in assay [2] was 108% (inactive); in assay [2] (setting [8]), 108%; in assay [2] (setting [9]), 111%. Besides, the GFP response, % of DMSO in assay [4] was 104% (inactive); in assay [5] it was 106% (inactive); in assay [5] (setting [6]), 105%; in assay [5] (setting [7]) it was 105%.
For the compound `O=C(N/N=C/c1ccccc1Cl)c1cccc(F)c1`, the GFP response vs DMSO is 101% (inactive) in assay [1], 98.1% in assay [1] (setting [6]), 99.8% in assay [1] (setting [7]) and 101% (inactive) in assay [3]. Besides, the GFP response relative to DMSO in assay [2] was 103% (inactive); in assay [2] (setting [8]), 101%; in assay [2] (setting [9]) it was 104%. In addition, the GFP response, % of DMSO in assay [4] is 98.8% (inactive); in assay [5], 100% (inactive); in assay [5] (setting [6]), 101%; in assay [5] (setting [7]), 98.1%.
Consider `CS(=O)(=O)Nc1ccc(C2=NN(S(C)(=O)=O)C(c3ccc4c(c3)OCO4)C2)cc1` (stereo not drawn), for which the GFP response vs DMSO was 98.6% (inactive) in assay [1], 98.4% in assay [1] (setting [6]), 99.4% in assay [1] (setting [7]) and 104% (inactive) in assay [3]. Further, the GFP response relative to DMSO in assay [2] is 97.4% (inactive); in assay [2] (setting [8]), 102%; in assay [2] (setting [9]) it was 99.3%. For the same compound, the GFP response, % of DMSO was 102% (inactive) in assay [4], 103% (inactive) in assay [5], 99.7% in assay [5] (setting [6]) and 103% in assay [5] (setting [7]).
For `Cc1onc(-c2ccccc2)c1C(=O)N1CCC(C)CC1`, the GFP response vs DMSO was 92% (inactive) in assay [1], 93.4% in assay [1] (setting [6]), 91.6% in assay [1] (setting [7]) and 118% (inactive) in assay [3]. Besides, the results for the GFP response relative to DMSO in assay [2], in assay [2] (setting [8]) and in assay [2] (setting [9]) were 103% (inactive), 102% and 103%, respectively. For the same compound, the GFP response, % of DMSO is 102% (inactive) in assay [4], 108% (inactive) in assay [5], 105% in assay [5] (setting [6]) and 107% in assay [5] (setting [7]).
`O=[N+]([O-])/C=C/c1cn(Cc2ccc(Cl)cc2)c2ccccc12`: the GFP response vs DMSO in assay [1] was 105% (inactive); in assay [1] (setting [6]), 102%; in assay [1] (setting [7]), 103%; in assay [3], 100% (inactive). The GFP response relative to DMSO in assay [2] is 95% (inactive); in assay [2] (setting [8]), 95.6%; in assay [2] (setting [9]), 96.2%. Moreover, the GFP response, % of DMSO in assay [4] is 98.3% (inactive); in assay [5] it was 106% (inactive); in assay [5] (setting [6]) it was 106%; in assay [5] (setting [7]), 102%.
